Experimental data as given in ChEMBL document CHEMBL4825662 (J Med Chem, 2021).
Calls of active or inactive are those of the source. The calls are words filed in the database; no cut-off is given here.

Key:
[1] = Tmax in Sprague-Dawley rat at 10 mg/kg, po measured after 0.02 to 24 hrs by UHPLC-TOF method; assay type: ADME, organism-based; settings: in vivo, 10 mg/kg, time 0.02-24 hrs
Rattus norvegicus = organism: Rattus norvegicus; test: Toxicity in rat by micronucleus test; assay type: functional, organism-based
Human orthopneumovirus [2] = test: Antiviral activity against Respiratory syncytial virus A by Plaque reduction assay; assay type: functional, organism-based
Method in brief: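 RSV A and B laboratory strains and low-passage clinical isolates were used to infect Vero or HepG2 cultures for 48 h with compound at 0.01 nM to 100 μM. Plaques were then detected by immunostaining.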

[3] = Cardiotoxicity in dog assessed as effect on QT interval by telemetry; assay type: toxicity, Canis lupus familiaris
[4] = Protein binding in rat plasma assessed as unbound fraction at 5 uM by LC-MS/MS analysis based equilibrium dialysis method; assay type: ADME, cell-free
Human orthopneumovirus [5] = test: Antiviral activity against Respiratory syncytial virus A2 infected in Balb/C mouse assessed as reduction in viral titers in lung homogenates at 1 mg/kg, po treated 2 hrs prior to viral infection followed by compound redosing at 24 hrs and measured after 5 days post infection by plaque assay relative to control; assay type: functional, human respiratory syncytial virus; set-up: scale not given: the % may be the effect or the level left
Method in brief: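 Female Balb/C mice aged 7–8 weeks, 6 per group, received two oral doses 2 h before and 24 h after intranasal inoculation with 5 × 10⁶ pfu of RSV A2. Mice were euthanized on day 5. Lung homogenate titers were determined by plaque assay on Vero cells and expressed as a percentage of the control group.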

Human orthopneumovirus [6] = test: Antiviral activity against Respiratory syncytial virus A Memphis 37b infected in human assessed as reduction in AUC of total symptom score at 200 to 350 mg administered twice daily administered for 5 days; assay type: functional, organism-based; settings: dose 200-350 mg, time 5.0 day
Method in brief: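 Phase 2a challenge study in healthy adults aged 18–45 with low serum RSV-specific antibodies, inoculated on day 0 with about 4 log10 PFU RSV-A Memphis 37b. After infection was confirmed, subjects were randomised to three equal groups: drug at 200 or 350 mg, or placebo, twice daily for 5 days. Read-out was AUC of total symptom score versus placebo.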

[7] = Clearance in CD1 mouse at 1 mg/kg, iv measured after 0.083 to 24 hrs by UHPLC-TOF method; assay type: ADME, organism-based; settings: in vivo, time 0.083-24 hrs
[8] = Oral bioavailability in Beagle dog at 3 mg/kg measured after 0.03 to 24 hrs by UHPLC-TOF method; assay type: ADME, organism-based, Canis lupus familiaris; settings: Beagle, in vivo, time 0.03-24 hrs
Method in brief: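 Dogs examined by a veterinary surgeon before each session, fed 2 h post-dose, water ad libitum, dosed as amorphous-solid suspension. Serial blood into heparinized tubes, centrifuged at 4 °C for 10 min at 3000g; plasma snap-frozen at −20 °C. IV sampling 2 min–24 h, oral 15 min–24 h. Plasma analysed by UHPLC-quadrupole-TOF MS.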

NCc1ccc2c(c1)nc(CN1C(=O)C3(CC3)c3ccc(F)cc31)n2CCCC(F)(F)F [SISUNATOVIR]
Tmax [1]: 2.7 h | Activity (Rattus norvegicus): Not toxic | IC50 (Human orthopneumovirus [2]): 1.4 nM | Activity [3]: Toxic | fraction unbound at 5 µM [4]: 0.52 | Activity (Human orthopneumovirus [5]): 79% | Activity (Human orthopneumovirus [6]): Active | clearance [7]: 47.9 mL/min/kg | bioavailability [8]: 44.2%
